Converted amounts (≈) assume the structure as drawn. The source made the active and inactive calls. The calls are words filed in the database; no cut-off is given here.
What was measured:
HOP-92 = assay: Growth inhibition of human HOP92 cells at 10 uM incubated for 48 hrs by sulforhodamine B assay; format: functional, cell-based
Method in brief: (§1)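 NCI 60-line panel, single 10 μM dose. Cells were grown in RPMI-1640 with 5% FBS and 2 mM L-glutamine and pre-incubated 24 h before compound addition (DMSO stock). Exposure was 48 h at 37 °C, 5% CO2. Cells were fixed with cold TCA (10% final), stained with 0.4% SRB, bound dye dissolved in 10 mM Tris base, A515 read. Growth was taken relative to time-zero and untreated control plates.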

UO-31 = assay: Growth inhibition of human UO31 cells at 10 uM incubated for 48 hrs by sulforhodamine B assay; format: functional, cell-based
Method in brief: (§2)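 NCI-60 single-dose screen at 10 µM for 48 h. Cells were grown in RPMI-1640 with 5% FBS and 2 mM L-glutamine and preincubated 24 h before compound. Time-zero plates were TCA-fixed at compound addition. After exposure, cells were TCA-fixed, stained with SRB and read at 515 nm. Percentage growth was calculated against time-zero and untreated-control absorbances.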

HOP-62 = assay: Growth inhibition of human HOP62 cells at 10 uM incubated for 48 hrs by sulforhodamine B assay; format: functional, cell-based
Method in brief: (§3)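 NCI 60-cell-line screen at a single 10 µM dose. Cells in RPMI-1640 with 5% FBS and 2 mM L-glutamine, pre-incubated 24 h, then treated for 48 h at 37 °C. TCA fixation, sulforhodamine B staining, absorbance at 515 nm. Percentage growth calculated against time-zero and untreated controls.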

HCC 2998 = assay: Growth inhibition of human HCC2998 cells at 10 uM incubated for 48 hrs by sulforhodamine B assay; format: functional, cell-based; method in brief: as §3
Candida albicans [1] = assay: Antifungal activity against Candida albicans ATCC 10231 incubated for 48 hrs under dark condition by broth microdilution method; format: functional; settings: ATCC 10231, 48 h
Method in brief: (§4)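 CLSI M27-A3 broth microdilution in RPMI-1640, DMSO ≤1%, compounds at 250-0.98 µg/mL final. Inoculum 1-5 × 10^3 CFU/mL. Incubated 48 h at 30 °C in a moist dark chamber, read at OD405. MIC80 and MIC50 taken from % inhibition dose-response curves (mean ± SEM, triplicate). Amphotericin B was the positive control.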

OVCAR-8 = assay: Growth inhibition of human OVCAR8 cells at 10 uM incubated for 48 hrs by sulforhodamine B assay; format: functional, cell-based; method in brief: as §1
Candida albicans [2] = assay: Growth inhibition of Candida albicans ATCC 10231 at 15.62 ug/ml incubated for 48 hrs under dark condition by broth microdilution method relative to control; format: functional; settings: ATCC 10231, 48 h, read-out: GI
Method in brief: (§5)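 CLSI M27-A3 broth microdilution in RPMI-1640, DMSO ≤1%. Inoculum 1-5 × 10^3 CFU/mL. Incubated 48 h at 30 °C, dark. % inhibition = 100 − (OD405 test − sterility control)/(OD405 growth control − sterility control), with growth and sterility control wells. Triplicate.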

MDA-MB-435 = assay: Growth inhibition of human MDA-MB-435 cells at 10 uM incubated for 48 hrs by sulforhodamine B assay; format: functional, cell-based; method in brief: as §1
UACC-62 = assay: Growth inhibition of human UACC62 cells at 10 uM incubated for 48 hrs by sulforhodamine B assay; format: functional, cell-based; method in brief: as §2
RXF 393 = assay: Growth inhibition of human RXF393 cells at 10 uM incubated for 48 hrs by sulforhodamine B assay; format: functional, cell-based; method in brief: as §1
SK-MEL-5 = assay: Growth inhibition of human SK-MEL-5 cells at 10 uM incubated for 48 hrs by sulforhodamine B assay; format: functional, cell-based; method in brief: as §2
PC-3 = assay: Growth inhibition of human PC3 cells at 10 uM incubated for 48 hrs by sulforhodamine B assay; format: functional, cell-based; method in brief: as §1
Escherichia coli = assay: Antibacterial activity against Escherichia coli ATCC 25922 after 24 hrs by resazurin dye based microdilution assay; format: functional; settings: ATCC 25922, 24 h
Method in brief: (§6)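 MIC taken as the lowest concentration giving visible inhibition and/or by resazurin (1 mg/mL). Gentamicin was the control. Run in duplicate, repeated at least three times.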

SF-295 = assay: Growth inhibition of human SF295 cells at 10 uM incubated for 48 hrs by sulforhodamine B assay; format: functional, cell-based; method in brief: as §1
K562 = assay: Growth inhibition of human K562 cells at 10 uM incubated for 48 hrs by sulforhodamine B assay; format: functional, cell-based; method in brief: as §1
SNB-19 = assay: Growth inhibition of human SNB19 cells at 10 uM incubated for 48 hrs by sulforhodamine B assay; format: functional, cell-based; method in brief: as §2
SK-OV-3 = assay: Growth inhibition of human SKOV3 cells at 10 uM incubated for 48 hrs by sulforhodamine B assay; format: functional, cell-based; method in brief: as §2
Staphylococcus aureus = assay: Antibacterial activity against methicillin-sensitive Staphylococcus aureus ATCC 25923 after 24 hrs by resazurin dye based microdilution assay; format: functional; settings: ATCC 25923, 24 h; method in brief: as §6
MDA-MB-231 = assay: Growth inhibition of human MDA-MB-231 cells at 10 uM incubated for 48 hrs by sulforhodamine B assay; format: functional, cell-based; method in brief: as §1
T47D = assay: Growth inhibition of human T47D cells at 10 uM incubated for 48 hrs by sulforhodamine B assay; format: functional, cell-based; method in brief: as §2
Cryptococcus neoformans [3] = assay: Growth inhibition of Cryptococcus neoformans ATCC 32264 at 15.62 ug/ml incubated for 48 hrs under dark condition by broth microdilution method relative to control; format: functional; settings: ATCC 32264, 48 h, read-out: GI; method in brief: as §5
Cryptococcus neoformans [4] = assay: Growth inhibition of Cryptococcus neoformans ATCC 32264 at 31.25 ug/ml incubated for 48 hrs under dark condition by broth microdilution method relative to control; format: functional; settings: ATCC 32264, 48 h, read-out: GI; method in brief: as §5
OVCAR-3 = assay: Growth inhibition of human OVCAR3 cells at 10 uM incubated for 48 hrs by sulforhodamine B assay; format: functional, cell-based; method in brief: as §1
Cryptococcus neoformans [5] = assay: Antifungal activity against Cryptococcus neoformans ATCC 32264 incubated for 48 hrs under dark condition by broth microdilution method; format: functional; settings: ATCC 32264, 48 h; method in brief: as §4
Candida albicans [6] = assay: Growth inhibition of Candida albicans ATCC 10231 at 250 ug/ml incubated for 48 hrs under dark condition by broth microdilution method relative to control; format: functional; settings: ATCC 10231, 48 h, read-out: GI; method in brief: as §5
OVCAR-4 = assay: Growth inhibition of human OVCAR4 cells at 10 uM incubated for 48 hrs by sulforhodamine B assay; format: functional, cell-based; method in brief: as §1
Cryptococcus neoformans [7] = assay: Growth inhibition of Cryptococcus neoformans ATCC 32264 at 3.4 ug/ml incubated for 48 hrs under dark condition by broth microdilution method relative to control; format: functional; settings: ATCC 32264, 48 h, read-out: GI
Candida albicans [8] = assay: Growth inhibition of Candida albicans ATCC 10231 at 7.8 ug/ml incubated for 48 hrs under dark condition by broth microdilution method relative to control; format: functional; settings: ATCC 10231, 48 h, read-out: GI; method in brief: as §5
MDA-MB-468 = assay: Growth inhibition of human MDA-MB-468 cells at 10 uM incubated for 48 hrs by sulforhodamine B assay; format: functional, cell-based; method in brief: as §1
RPMI-8226 = assay: Growth inhibition of human RPMI8226 cells at 10 uM incubated for 48 hrs by sulforhodamine B assay; format: functional, cell-based; method in brief: as §1
HCT-116 = assay: Growth inhibition of human HCT116 cells at 10 uM incubated for 48 hrs by sulforhodamine B assay; format: functional, cell-based; method in brief: as §3
HT-29 = assay: Growth inhibition of human HT-29 cells at 10 uM incubated for 48 hrs by sulforhodamine B assay; format: functional, cell-based; method in brief: as §1

SMILES	growth inhibition (GI) (HOP-92)	growth inhibition (GI) (UO-31)	growth inhibition (GI) (HOP-62)	growth inhibition (GI) (HCC 2998)	MIC50 (Candida albicans [1])	MIC80 (Candida albicans [1])	growth inhibition (GI) (OVCAR-8)	inhibition of growth at 15.62 µg/mL (Candida albicans [2])	growth inhibition (GI) (MDA-MB-435)	growth inhibition (GI) (UACC-62)	growth inhibition (GI) (RXF 393)	MIC (Escherichia coli)	MIC (Staphylococcus aureus)	inhibition of growth at 15.62 µg/mL (Cryptococcus neoformans [3])	inhibition of growth at 31.25 µg/mL (Cryptococcus neoformans [4])	MIC50 (Cryptococcus neoformans [5])	MIC80 (Cryptococcus neoformans [5])	inhibition of growth at 250 µg/mL (Candida albicans [6])	inhibition of growth at 3.4 µg/mL (Cryptococcus neoformans [7])	inhibition of growth at 7.8 µg/mL (Candida albicans [8])	further results
COc1ccc(C2=NN(c3ccccc3)C(c3cccc(Nc4ccnc5cc(Cl)ccc45)c3)C2)cc1 (stereo not drawn)	inactive	inactive	inactive	inactive	≥ 250 µg/mL	≥ 250 µg/mL	inactive	8.21%	inactive	inactive	inactive	> 1000 µg/mL	> 1000 µg/mL	6.02%	7.77%	≥ 250 µg/mL	≥ 250 µg/mL	25.6%	2.74%	7.57%	growth inhibition (GI) (SK-MEL-5): inactive; growth inhibition (GI) (PC-3): inactive; growth inhibition (GI) (SF-295): inactive; growth inhibition (GI) (K562): inactive; growth inhibition (GI) (SNB-19): inactive; growth inhibition (GI) (SK-OV-3): inactive; growth inhibition (GI) (MDA-MB-231): inactive; growth inhibition (GI) (T47D): inactive; growth inhibition (GI) (OVCAR-3): inactive; growth inhibition (GI) (OVCAR-4): inactive; growth inhibition (GI) (MDA-MB-468): inactive; growth inhibition (GI) (RPMI-8226): inactive; growth inhibition (GI) (HCT-116): inactive; growth inhibition (GI) (HT-29): inactive
COc1cc(C(=O)/C=C/c2cccc(Nc3ccnc4cc(Cl)ccc34)c2)cc(OC)c1OC	Active	Active	Active	Active	≥ 250 µg/mL	≥ 250 µg/mL	Active	4.77%	Active	Active	Active	> 1000 µg/mL	> 1000 µg/mL	0%	3.63%	≥ 250 µg/mL	≥ 250 µg/mL	13.7%	0%	2.51%	growth inhibition (GI) (SK-MEL-5): Active; growth inhibition (GI) (PC-3): Active; growth inhibition (GI) (SF-295): Active; growth inhibition (GI) (K562): Active; growth inhibition (GI) (SNB-19): Active; growth inhibition (GI) (SK-OV-3): Active; growth inhibition (GI) (MDA-MB-231): Active; growth inhibition (GI) (T47D): Active; growth inhibition (GI) (OVCAR-3): Active; growth inhibition (GI) (OVCAR-4): Active; growth inhibition (GI) (MDA-MB-468): Active; growth inhibition (GI) (RPMI-8226): Active; growth inhibition (GI) (HCT-116): Active; growth inhibition (GI) (HT-29): Active
COc1ccc(C2=NN(c3ccc(Cl)cc3)C(c3cccc(Nc4ccnc5cc(Cl)ccc45)c3)C2)cc1 (stereo not drawn)	inactive	inactive	inactive	inactive	≥ 250 µg/mL	≥ 250 µg/mL	inactive	0%	inactive	inactive	inactive	> 1000 µg/mL	> 1000 µg/mL	12.6%	13.1%	250 µg/mL (≈ 463 µM)	≥ 250 µg/mL	3.08%	7.99%	0%	growth inhibition (GI) (SK-MEL-5): inactive; growth inhibition (GI) (PC-3): inactive; growth inhibition (GI) (SF-295): inactive; growth inhibition (GI) (K562): inactive; growth inhibition (GI) (SNB-19): inactive; growth inhibition (GI) (SK-OV-3): inactive; growth inhibition (GI) (MDA-MB-231): inactive; growth inhibition (GI) (T47D): inactive; growth inhibition (GI) (OVCAR-3): inactive; growth inhibition (GI) (OVCAR-4): inactive; growth inhibition (GI) (MDA-MB-468): inactive; growth inhibition (GI) (RPMI-8226): inactive; growth inhibition (GI) (HCT-116): inactive; growth inhibition (GI) (HT-29): inactive
O=CN1N=C(c2ccc(Cl)cc2)CC1c1cccc(Nc2ccnc3cc(Cl)ccc23)c1 (stereo not drawn)	Active	Active	Active	Active	250 µg/mL (≈ 542 µM)	≥ 250 µg/mL	Active	22.7%	Active	Active	Active	> 1000 µg/mL	> 1000 µg/mL	44%	55.7%	31.2 µg/mL (≈ 67.7 µM)	≥ 250 µg/mL	67.5%	37.7%	12%	growth inhibition (GI) (SK-MEL-5): Active; growth inhibition (GI) (PC-3): Active; growth inhibition (GI) (SF-295): Active; growth inhibition (GI) (K562): Active; growth inhibition (GI) (SNB-19): Active; growth inhibition (GI) (SK-OV-3): Active; growth inhibition (GI) (MDA-MB-231): Active; growth inhibition (GI) (T47D): Active; growth inhibition (GI) (OVCAR-3): Active; growth inhibition (GI) (OVCAR-4): Active; growth inhibition (GI) (MDA-MB-468): Active; growth inhibition (GI) (RPMI-8226): Active; growth inhibition (GI) (HCT-116): Active; growth inhibition (GI) (HT-29): Active
O=Cc1cccc(Nc2ccnc3cc(Cl)ccc23)c1					250 µg/mL (≈ 884 µM)	≥ 250 µg/mL		10.8%				62.5 µg/mL (≈ 221 µM)	62.5 µg/mL (≈ 221 µM)	9.47%	14.3%	250 µg/mL (≈ 884 µM)	250 µg/mL (≈ 884 µM)	59.2%	5.03%	1.48%	

Source: ChEMBL document CHEMBL4038284, “Synthesis of novel quinoline-based 4,5-dihydro-1H-pyrazoles as potential anticancer, antifungal, antibacterial and antiprotozoal agents” (Eur J Med Chem, 2017)
